The nature of assay [1]: Cytotoxicity against human U87 cells after 72 hrs by MTT assay. To be noted: U-87 MG. In kind it is functional, U-87MG ATCC. The gist of the method: (§1)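 Cells seeded at 5×10^3 per well in DMEM with 10% FBS, preincubated 4 h, then exposed to serial dilutions for 72 h. MTT at 1 mg/mL added for 4 h at 37 °C, formazan dissolved in DMSO, absorbance read at 570 nm. Triplicate assays; GI50 from non-linear regression of sigmoidal dose-response curves.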

A further assay has as its system SiHa. Briefly: Cytotoxicity against human SiHa cells after 72 hrs by MTT assay. In kind it is functional. Put shortly:
as §1

A short description of assay [2]: Cytotoxicity against human A172 cells after 72 hrs by MTT assay. To be noted: A 172, 72 h. In kind it is functional. Put shortly:
as §1

For a further assay, the system named is DLD-1. As to the kind of experiment: Cytotoxicity against human DLD1 cells after 72 hrs by MTT assay. It is filed as functional. To be noted: DLD-1, 72 h. The gist of the method: as §1
In the next assay the test system is B16. Briefly: Cytotoxicity against mouse B16 cells after 72 hrs by MTT assay. It is filed as functional. To be noted: B16, 72 h. The gist of the method: as §1
For another assay, the system named is HeLa. Briefly: Cytotoxicity against human HeLa cells after 72 hrs by MTT assay. It is filed as functional. The gist of the method: as §1

Molecules are shown by their SMILES.

For the compound `C[C@H]1[C@H](n2nncc2-c2ccc(F)cc2)O[C@@H]2O[C@]3(C)CC[C@H]4[C@H](C)CC[C@@H]1[C@@]24OO3`, the GI50 stood at 90 nM in assay [1]; 80 nM in the assay on SiHa; 80 nM in assay [2]; 310 nM in the assay with DLD-1; 770 nM in the assay on B16; 60 nM in the assay with HeLa.
Turning to `C[C@H]1[C@H](n2cc(-c3ccc(F)cc3)nn2)O[C@@H]2O[C@]3(C)CC[C@H]4[C@H](C)CC[C@@H]1[C@@]24OO3`, the GI50 came to 160 nM in assay [1]; 140 nM in the assay with SiHa; 130 nM in assay [2]; 480 nM with DLD-1; 110 nM with B16; 50 nM in the assay on HeLa.
In the case of `C[C@H]1[C@H](n2cc(-c3ccccc3C(F)(F)F)nn2)O[C@@H]2O[C@]3(C)CC[C@H]4[C@H](C)CC[C@@H]1[C@@]24OO3`, the GI50 in assay [1] amounted to 290 nM; in the assay on SiHa it was 320 nM; in assay [2], 290 nM; in the assay on DLD-1, 2380 nM; in the assay on B16, 340 nM; in the assay on HeLa, 190 nM.
As for `CCCCCc1ccc(-c2cn([C@H]3O[C@@H]4O[C@]5(C)CC[C@H]6[C@H](C)CC[C@@H]([C@@H]3C)[C@@]46OO5)nn2)cc1`, the GI50 is 270 nM in assay [1]; 440 nM with SiHa; 260 nM in assay [2]; 840 nM in the assay on DLD-1; 340 nM in the assay with B16; 240 nM with HeLa.
For the compound `C[C@@H]1[C@@H](n2cc(-c3cccc(Cl)c3)nn2)O[C@@H]2O[C@]3(C)CC[C@H]4[C@H](C)CC[C@@H]1[C@@]24OO3`, the GI50 in assay [1] is 350 nM; in the assay on SiHa, 410 nM; in assay [2], 330 nM; with DLD-1 it was 1170 nM; in the assay on B16, 280 nM; with HeLa, 210 nM.
For the compound `C[C@H]1[C@H](n2nncc2-c2cccc(Cl)c2)O[C@@H]2O[C@]3(C)CC[C@H]4[C@H](C)CC[C@@H]1[C@@]24OO3`, the GI50 amounted to 100 nM in assay [1]; 160 nM with SiHa; 130 nM in assay [2]; 40 nM in the assay on DLD-1; 100 nM in the assay with B16; 60 nM with HeLa.
For `COc1ccc(-c2cnnn2[C@@H]2O[C@@H]3O[C@]4(C)CC[C@H]5[C@H](C)CC[C@@H]([C@H]2C)[C@@]35OO4)cc1`, the GI50 in assay [1] was determined as 230 nM; in the assay with SiHa, 240 nM; in assay [2], 210 nM; in the assay on DLD-1, 880 nM; in the assay with B16, 290 nM; with HeLa, 90 nM.
On to `C[C@@H]1[C@@H](n2cc(-c3ccccc3)nn2)O[C@@H]2O[C@]3(C)CC[C@H]4[C@H](C)CC[C@@H]1[C@@]24OO3`, for which the GI50 in assay [1] worked out at 150 nM; in the assay with SiHa, 140 nM; in assay [2] it was 110 nM; with DLD-1 it was 280 nM; in the assay with B16, 200 nM; with HeLa it was 30 nM.
Regarding `C[C@H]1[C@H](n2nncc2-c2ccccc2C(F)(F)F)O[C@@H]2O[C@]3(C)CC[C@H]4[C@H](C)CC[C@@H]1[C@@]24OO3`, the GI50 is 80 nM in assay [1]; 80 nM in the assay with SiHa; 80 nM in assay [2]; 170 nM with DLD-1; 80 nM with B16; 70 nM in the assay with HeLa.
`C[C@H]1[C@H](n2nncc2-c2ccccc2)O[C@@H]2O[C@]3(C)CC[C@H]4[C@H](C)CC[C@@H]1[C@@]24OO3`: the GI50 in assay [1] came to 200 nM; with SiHa, 140 nM; in assay [2], 150 nM; with DLD-1, 600 nM; in the assay on B16, 220 nM; in the assay on HeLa, 40 nM.
On to `C[C@H]1[C@H](n2cc(-c3ccccc3)nn2)O[C@@H]2O[C@]3(C)CC[C@H]4[C@H](C)CC[C@@H]1[C@@]24OO3`, for which the GI50 in assay [1] is 500 nM; in the assay on SiHa, 730 nM; in assay [2], 570 nM; in the assay on DLD-1, 930 nM; in the assay on B16, 780 nM; in the assay with HeLa it was 580 nM.
For the compound `CCCCCc1ccc(-c2cnnn2[C@@H]2O[C@@H]3O[C@]4(C)CC[C@H]5[C@H](C)CC[C@@H]([C@H]2C)[C@@]35OO4)cc1`, the GI50 turned out to be 90 nM in assay [1]; 100 nM in the assay on SiHa; 220 nM in the assay with DLD-1; 80 nM in the assay with B16; 40 nM in the assay with HeLa.
Regarding `Cc1ccc(-c2cn([C@@H]3O[C@@H]4O[C@]5(C)CC[C@H]6[C@H](C)CC[C@@H]([C@H]3C)[C@@]46OO5)nn2)cc1`, the GI50 in assay [1] was 280 nM; in the assay on SiHa it was 120 nM; in assay [2] it was 90 nM; with DLD-1, 400 nM; in the assay on B16, 120 nM; in the assay with HeLa it was 110 nM.
On to `CCCCCc1ccc(-c2cn([C@@H]3O[C@@H]4O[C@]5(C)CC[C@H]6[C@H](C)CC[C@@H]([C@H]3C)[C@@]46OO5)nn2)cc1`, for which the GI50 in assay [1] was 70 nM; with SiHa, 80 nM; in assay [2], 70 nM; in the assay with DLD-1 it was 140 nM; in the assay on B16, 70 nM; with HeLa, 90 nM.
As to `COc1ccc(-c2cn([C@H]3O[C@@H]4O[C@]5(C)CC[C@H]6[C@H](C)CC[C@@H]([C@@H]3C)[C@@]46OO5)nn2)cc1`, the GI50 in assay [1] stood at 70 nM; in the assay on SiHa it was 70 nM; in assay [2] it was 70 nM; in the assay with DLD-1, 220 nM; in the assay with B16 it was 100 nM; in the assay with HeLa, 100 nM.
For `C[C@@H]1[C@@H](n2cc(-c3cc(F)cc(F)c3)nn2)O[C@@H]2O[C@]3(C)CC[C@H]4[C@H](C)CC[C@@H]1[C@@]24OO3`, the GI50 in assay [1] was 450 nM; in the assay with SiHa, 460 nM; in assay [2], 540 nM; in the assay on DLD-1, 1280 nM; with B16 it was 700 nM; with HeLa, 240 nM.
Consider `C[C@@H]1[C@@H](n2cc(-c3ccc(F)cc3)nn2)O[C@@H]2O[C@]3(C)CC[C@H]4[C@H](C)CC[C@@H]1[C@@]24OO3`, for which the concentration for 50% growth inhibition (GI50) in assay [1] was 630 nM; with SiHa it was 960 nM; in assay [2] it was 560 nM; with DLD-1, 2150 nM; in the assay with B16, 840 nM; in the assay with HeLa it was 410 nM.
`C[C@H]1[C@H](n2nncc2-c2cc(F)cc(F)c2)O[C@@H]2O[C@]3(C)CC[C@H]4[C@H](C)CC[C@@H]1[C@@]24OO3`: the GI50 in assay [1] is 170 nM; in the assay with SiHa it was 70 nM; in assay [2], 100 nM; with DLD-1 it was 170 nM; in the assay on B16, 100 nM; in the assay on HeLa it was 80 nM.
Take `C[C@H]1[C@H](n2cc(-c3cc(F)cc(F)c3)nn2)O[C@@H]2O[C@]3(C)CC[C@H]4[C@H](C)CC[C@@H]1[C@@]24OO3`: the GI50 in assay [1] is 130 nM; in the assay with SiHa, 120 nM; in assay [2] it was 140 nM; with DLD-1 it was 300 nM; in the assay with B16 it was 130 nM; in the assay on HeLa it was 50 nM.
Turning to `C[C@H]1[C@H](n2cc(-c3cccc(Cl)c3)nn2)O[C@@H]2O[C@]3(C)CC[C@H]4[C@H](C)CC[C@@H]1[C@@]24OO3`, the GI50 in assay [1] stood at 250 nM; in the assay with SiHa, 240 nM; in assay [2], 310 nM; in the assay with DLD-1, 290 nM; with B16 it was 210 nM; with HeLa, 90 nM.
Take `Cc1ccc(-c2cn([C@H]3O[C@@H]4O[C@]5(C)CC[C@H]6[C@H](C)CC[C@@H]([C@@H]3C)[C@@]46OO5)nn2)cc1`: the GI50 in assay [1] amounted to 1340 nM; in the assay with SiHa it was 1580 nM; in assay [2], 1740 nM; in the assay on DLD-1, 160 nM; with B16, 700 nM; in the assay on HeLa, 730 nM.
In the case of `Cc1ccc(-c2cnnn2[C@@H]2O[C@@H]3O[C@]4(C)CC[C@H]5[C@H](C)CC[C@@H]([C@H]2C)[C@@]35OO4)cc1`, the GI50 turned out to be 110 nM in assay [1]; 190 nM in the assay with SiHa; 100 nM in assay [2]; 290 nM in the assay with DLD-1; 110 nM with B16; 40 nM with HeLa.
As to `C[C@@H]1[C@@H](n2cc(-c3ccccc3C(F)(F)F)nn2)O[C@@H]2O[C@]3(C)CC[C@H]4[C@H](C)CC[C@@H]1[C@@]24OO3`, the GI50 was 530 nM in assay [1]; 620 nM in the assay on SiHa; 400 nM in assay [2]; 1070 nM with DLD-1; 480 nM in the assay with B16; 350 nM with HeLa.
Turning to `COc1ccc(-c2cn([C@@H]3O[C@@H]4O[C@]5(C)CC[C@H]6[C@H](C)CC[C@@H]([C@H]3C)[C@@]46OO5)nn2)cc1`, the GI50 in assay [1] was 390 nM; with SiHa it was 360 nM; in assay [2], 300 nM; in the assay on DLD-1 it was 490 nM; in the assay with B16 it was 130 nM; in the assay with HeLa, 130 nM.
For the compound `CC(=O)O[C@H]1C(=O)[C@@]2(C)[C@H]([C@H](OC(=O)c3ccccc3)[C@]3(O)C[C@H](OC(=O)[C@H](O)[C@@H](NC(=O)c4ccccc4)c4ccccc4)C(C)=C1C3(C)C)[C@]1(OC(C)=O)CO[C@@H]1C[C@@H]2O` [PACLITAXEL], the GI50 in assay [1] is 20 nM; with SiHa, 30 nM; in assay [2], 10 nM; in the assay with DLD-1 it was 10 nM; with B16 it was 10 nM; in the assay on HeLa, 20 nM.

The record behind these values is ChEMBL document CHEMBL1177810, “Acid-catalyzed synthesis of 10-substituted triazolyl artemisinins and their growth inhibitory activity against various cancer cells” (2010).
